We go through seven molecules from ChEMBL document CHEMBL3588802, “Thiol activated prodrugs of sulfur dioxide (SO2) as MRSA inhibitors” (Bioorg Med Chem Lett, 2015).

A short description of data set [1]: Cytotoxicity against human A549 cells after 72 hrs by MTT assay. In kind it is cell-based. A general note: Tetrazolium assays rely on reduction of a dye to a coloured formazan, in cell work by metabolically active cells.
The subject of data set [2] is Staphylococcus aureus. Kind of data set: Antibacterial activity against methicillin-resistant Staphylococcus aureus after 18 to 20 hrs by microbroth dilution method. In kind it is functional. In general terms: In broth dilution the organism is exposed to a series of concentrations in liquid medium.
Data set [3] deals with Staphylococcus aureus. Description: Induction of intracellular oxidative species generation in methicillin-sensitive Staphylococcus aureus 29213 at 0.5 to 8 ug/ml after 1 hr by DCFH2-DA dye-based fluorescence assay. Format: functional, organism-based. Summed up: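 Intracellular oxidative species in S. aureus are read as fluorescence of 2,7-dichlorodihydrofluorescein-diacetate (DCFH2-DA) after exposure to compound.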

The subject of data set [4] is Staphylococcus aureus. Description: Induction of intracellular thiol depletion in Staphylococcus aureus after 60 mins by monobromobimane-based fluorescence assay relative to control. Format: functional, organism-based.
Data set [5] deals with Staphylococcus aureus. Description: Antibacterial activity against patient-derived methicillin-resistant Staphylococcus aureus 7419 after 18 to 20 hrs by microbroth dilution method. Format: functional. In a few lines:
(§1)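 Patient-derived MRSA clinical isolates from the Department of Microbiology, Nizam's Institute of Medical Sciences, Hyderabad. MIC determined by broth dilution.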

Data set [6] is described as follows: Selectivity index, ratio of GI50 for human A549 cells to MIC for Staphylococcus aureus. Summed up:
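Selectivity index calculated as GI50 in A549 lung carcinoma cells divided by MIC.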

Data set [7] has as its system Staphylococcus aureus. Description: Antibacterial activity against patient-derived methicillin-resistant Staphylococcus aureus 7425 after 18 to 20 hrs by microbroth dilution method. In kind it is functional. Summed up: as §1
Data set [8] concerns Staphylococcus aureus. Kind of data set: Antibacterial activity against patient-derived methicillin-resistant Staphylococcus aureus B19506 after 18 to 20 hrs by microbroth dilution method. In kind it is functional. In a few lines:
as §1

The subject of data set [9] is Staphylococcus aureus. Kind of data set: Antibacterial activity against patient-derived methicillin-resistant Staphylococcus aureus K1 after 18 to 20 hrs by microbroth dilution method. In kind it is functional. Summed up: as §1
Another data set relates to Enterococcus faecalis. Kind of data set: Antibacterial activity against Enterococcus faecalis after 18 to 20 hrs by microbroth dilution method. In kind it is functional.
Data set [10] concerns Staphylococcus aureus. Kind of data set: Antibacterial activity against methicillin-sensitive Staphylococcus aureus after 18 to 20 hrs by microbroth dilution method. Format: functional.
The next data set deals with Escherichia coli. Description: Antibacterial activity against Escherichia coli after 18 to 20 hrs by microbroth dilution method. In kind it is functional.
Data set [11] has as its system Staphylococcus aureus. Description: Antibacterial activity against patient-derived methicillin-resistant Staphylococcus aureus 7386 after 18 to 20 hrs by microbroth dilution method. Format: functional. In a few lines:
as §1

In data set [12] the test system is Staphylococcus aureus. Description: Induction of intracellular thiol depletion in Staphylococcus aureus after 60 mins by monobromobimane-based fluorescence assay relative to control.

≈ marks a conversion by molar mass, not a printed value. Calls of active or inactive are those of the source. The rule behind the calls is not given here. A value given as a limit tells only on which side of the number the result lay.

Turning to `C#CCN(c1cccc(OC)c1)S(=O)(=O)c1ccc([N+](=O)[O-])cc1[N+](=O)[O-]`, in data set [1], it took 27 µM to inhibit growth by half (GI50 at 72 h). In addition, the MIC against Staphylococcus aureus [2] came to 4 µg/mL (≈ 10.2 µM); in the data set with Staphylococcus aureus [5] it was 4 µg/mL (≈ 10.2 µM); against Staphylococcus aureus [7] it was 2 µg/mL (≈ 5.11 µM); in the data set with Staphylococcus aureus [8], 2 µg/mL (≈ 5.11 µM); against Staphylococcus aureus [9], 4 µg/mL (≈ 10.2 µM); in the data set with Enterococcus faecalis, 8 µg/mL (≈ 20.4 µM). Also, the MIC was 4 µg/mL (≈ 10.2 µM) in the data set with Staphylococcus aureus [10], over 32 µg/mL against Escherichia coli and 2 µg/mL (≈ 5.11 µM) with Staphylococcus aureus [11]. The outcome with Staphylococcus aureus [3] was Active. In the data set on Staphylococcus aureus [4], the Activity result is “Dose-dependent effect”. The “Selectivity Index” value in data set [6] worked out at 5.2.
For `C[C@@H](O)[C@H]1C(=O)N2C(C(=O)O)=C(S[C@@H]3CN[C@H](C(=O)N(C)C)C3)[C@H](C)[C@H]12` [MEROPENEM], the minimal inhibitory concentration (MIC) against Staphylococcus aureus [2] was 16 µg/mL (≈ 41.7 µM); with Staphylococcus aureus [5] it was 16 µg/mL (≈ 41.7 µM); in the data set with Staphylococcus aureus [7], 4 µg/mL (≈ 10.4 µM); in the data set with Staphylococcus aureus [8] it was 1 µg/mL (≈ 2.61 µM); against Staphylococcus aureus [9], 0.5 µg/mL (≈ 1.3 µM); in the data set with Staphylococcus aureus [11] it was over 32 µg/mL.
Take `C#CCN(CC)S(=O)(=O)c1ccc([N+](=O)[O-])cc1[N+](=O)[O-]`: the MIC in the data set with Staphylococcus aureus [2] is 16 µg/mL (≈ 51.1 µM); in the data set with Enterococcus faecalis it was over 32 µg/mL; against Staphylococcus aureus [10], 16 µg/mL (≈ 51.1 µM); in the data set with Escherichia coli it was over 32 µg/mL. The result in the data set on Staphylococcus aureus [12] was inactive.
Turning to `CCN1C(=O)C=CC1=O`, the outcome with Staphylococcus aureus [12] was Active.
As to `COc1ccc(CN(CCCN(Cc2ccccc2)S(=O)(=O)c2ccc([N+](=O)[O-])cc2[N+](=O)[O-])S(=O)(=O)c2ccc([N+](=O)[O-])cc2[N+](=O)[O-])c(OC)c1`, the MIC in the data set on Staphylococcus aureus [2] is over 32 µg/mL; against Enterococcus faecalis, over 32 µg/mL; with Staphylococcus aureus [10] it was over 16 µg/mL; against Escherichia coli it was over 32 µg/mL. The outcome in the data set with Staphylococcus aureus [12] was inactive.
In the case of `NC[C@H]1O[C@H](O[C@H]2[C@H](O)[C@@H](O[C@H]3O[C@H](CO)[C@@H](O)[C@H](N)[C@H]3O)[C@H](N)C[C@@H]2N)[C@H](N)C[C@@H]1O` [TOBRAMYCIN], the MIC is over 32 µg/mL in the data set with Staphylococcus aureus [2]; over 32 µg/mL in the data set on Staphylococcus aureus [5]; 1 µg/mL (≈ 2.14 µM) in the data set with Staphylococcus aureus [7]; over 32 µg/mL in the data set on Staphylococcus aureus [8]; 8 µg/mL (≈ 17.1 µM) in the data set on Staphylococcus aureus [9]; over 32 µg/mL with Staphylococcus aureus [11].
On to `O=C(O)c1cn(C2CC2)c2cc(N3CCNCC3)c(F)cc2c1=O` [CIPROFLOXACIN], for which the minimum inhibitory concentration (MIC) is 0.25 µg/mL (≈ 0.754 µM) in the data set on Staphylococcus aureus [2]; over 4 µg/mL in the data set with Staphylococcus aureus [5]; over 4 µg/mL with Staphylococcus aureus [7]; 32 µg/mL (≈ 96.6 µM) against Staphylococcus aureus [8]; 0.5 µg/mL (≈ 1.51 µM) against Staphylococcus aureus [9]; at most 0.00075 µg/mL in the data set on Escherichia coli. Further, the minimal inhibitory concentration (MIC) in the data set on Staphylococcus aureus [11] was over 4 µg/mL.

A word on the GI50: it is the concentration at which growth is held to half of that of the control. Low values mean greater sensitivity of the cells, high ones lower sensitivity of the cells. What is called MIC is the lowest concentration that inhibits growth of the organism. High values mean a less susceptible organism, low ones a more susceptible organism.
